A short description of data set [1]: Inhibition of porcine kidney TNAP assessed as para nitrophenylphosphate conversion to p-nitrophenolate at pH 7.8 incubated for 10 mins prior to substrate addition measured after 5 seconds by spectrophotometric analysis. Details: species or system Sus scrofa. The gist of the method: (§1)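 Enzyme (TNAP, PLAP or IAP; final 6.93–11.4 µg/ml) in buffer with inhibitor at 0–400 µM, added from 10 mM DMSO stock. Preincubated 10 min at 37 °C without substrate, then mixed with an equal volume of 0.1 mM pNPP in the same buffer and stirred 5 s. p-Nitrophenolate read at 400 nm (ε 18.5 cm⁻¹ mM⁻¹ at pH 10.4), final DMSO 4% v/v. Activity relative to the no-inhibitor control. pH 7.8 runs used 0.1 M Tris–HCl with 5 mM MgCl2 and 5 mM ZnCl2 at 37 °C.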

For data set [2], the target named is T1, Alkaline phosphatase, placental type (Homo sapiens, UniProt P05187). The experiment in a line: Inhibition of placental alkaline phosphatase (unknown origin) assessed as para nitrophenylphosphate conversion to p-nitrophenolate at pH 10.4 incubated for 10 mins prior to substrate addition measured after 5 seconds by spectrophotometric analysis. The gist of the method: as §1

A short description of data set [3]: Cytotoxicity against human Saos2 cells assessed as cell viability up to 10 uM by MTT assay. The data set is classed as cell-based. As to conditions: saos-2. The gist of the method: (§2)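 MTT viability: cells seeded at 3 × 10^4 cells/cm2 and treated with ascorbic acid plus 7.5 mM β-glycerophosphate, with or without inhibitor (DMSO ≤0.1% v/v final). MTT at 0.5 mg/ml final for 4 h, then solubilization solution overnight at 37 °C. Absorbance at 550 and 690 nm as % of untreated control, mean ± SD. MG63: one pool in triplicate (n = 3). Saos-2: 3–4 pools in triplicate (n = 9–12).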
In general terms: Tetrazolium assays rely on reduction of a dye to a coloured formazan, in cell work by metabolically active cells.

Data set [4] is described as follows: Solubility of the compound in water by UV spectrometric analysis. The format is physicochemical.
The target in data set [5] is T2, Intestinal-type alkaline phosphatase (Homo sapiens, UniProt P09923). The experiment in a line: Inhibition of intestinal alkaline phosphatase (unknown origin) assessed as para nitrophenylphosphate conversion to p-nitrophenolate at pH 10.4 incubated for 10 mins prior to substrate addition measured after 5 seconds by spectrophotometric analysis. The gist of the method: as §1

The target in data set [6] is T2, Intestinal-type alkaline phosphatase. In words: Inhibition of intestinal alkaline phosphatase (unknown origin) assessed as para nitrophenylphosphate conversion to p-nitrophenolate at pH 7.8 incubated for 10 mins prior to substrate addition measured after 5 seconds by spectrophotometric analysis. The gist of the method:
as §1

The test system of data set [7] is SAOS-2. The experiment in a line: Reduction in ascorbic acid-induced mineralization in human Saos2 cells at 10 uM after 7 days by Alizarin Red S staining-based assay relative to control. Details: scale not given: the % may be the effect or the level left. The format is functional. Summed up:
(§3)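 Confluent cells were cultured 7 days in growth medium with ascorbic acid and 7.5 mM β-glycerophosphate, with or without inhibitor (DMSO ≤0.1% v/v). Saos-2 were grown in McCoy's 5A with 15% FBS. Mineral was stained with Alizarin Red S, destained with 3.6% w/v cetylpyridinium chloride in PBS pH 7.0 for 60 min at room temperature, and read at 562 nm. Results are % of control, mean ± SD; MG63 n = 3, Saos-2 n = 9–12.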

Data set [8] in a line: Inhibition of porcine kidney TNAP assessed as para nitrophenylphosphate conversion to p-nitrophenolate at pH 10.4 incubated for 10 mins prior to substrate addition measured after 5 seconds by spectrophotometric analysis. Details: species or system Sus scrofa. Summed up: as §1
The subject of data set [9] is SAOS-2. In words: Reduction in beta-glycerophosphate-induced mineralization in human Saos2 cells at 10 uM after 7 days by Alizarin Red S staining-based assay relative to control. Details: scale not given: the % may be the effect or the level left. The data set is classed as functional. Summed up:
as §3

Data set [10] can be described thus: Uncompetitive inhibition of porcine kidney TNAP assessed as para nitrophenylphosphate conversion to p-nitrophenolate at pH 7.8 by Michaelis-Menten plot analysis. Details: species or system Sus scrofa. The gist of the method: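 Porcine kidney TNAP activity measured with pNPP at pH 7.8 in 0.1 M Tris–HCl containing 5 mM MgCl2 and 5 mM ZnCl2 at 37 °C. Inhibitor was preincubated with enzyme for 10 min before substrate, and p-nitrophenolate was read at 400 nm to derive Ki.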

The target in data set [11] is T1, Alkaline phosphatase, placental type. In words: Inhibition of placental alkaline phosphatase (unknown origin) assessed as para nitrophenylphosphate conversion to p-nitrophenolate at pH 7.8 incubated for 10 mins prior to substrate addition measured after 5 seconds by spectrophotometric analysis. Summed up: as §1
Data set [12] concerns MG-63. In words: Reduction in beta-glycerophosphate-induced mineralization in human MG63 cells at 10 uM after 7 days by Alizarin Red S staining-based assay. The data set is classed as functional, cell-based. The gist of the method: as §3
The subject of data set [13] is MG-63. The experiment in a line: Reduction in ascorbic acid-induced mineralization in human MG63 cells at 10 uM after 7 days by Alizarin Red S staining-based assay. The format is functional, cell-based. The gist of the method:
as §3

Data set [14] in a line: Cytotoxicity against human MG63 cells assessed as cell viability up to 10 uM by MTT assay. The data set is classed as cell-based. The conditions noted are these: mg-63. Summed up:
as §2

Data set [15] can be described thus: Solubility of the compound.

Values after ≈ are worked out from the molar mass of the structure shown. Active and inactive are the calls of the source. The calls are words filed in the database; no cut-off is given here.

T2 sequence (P09923 whole entry): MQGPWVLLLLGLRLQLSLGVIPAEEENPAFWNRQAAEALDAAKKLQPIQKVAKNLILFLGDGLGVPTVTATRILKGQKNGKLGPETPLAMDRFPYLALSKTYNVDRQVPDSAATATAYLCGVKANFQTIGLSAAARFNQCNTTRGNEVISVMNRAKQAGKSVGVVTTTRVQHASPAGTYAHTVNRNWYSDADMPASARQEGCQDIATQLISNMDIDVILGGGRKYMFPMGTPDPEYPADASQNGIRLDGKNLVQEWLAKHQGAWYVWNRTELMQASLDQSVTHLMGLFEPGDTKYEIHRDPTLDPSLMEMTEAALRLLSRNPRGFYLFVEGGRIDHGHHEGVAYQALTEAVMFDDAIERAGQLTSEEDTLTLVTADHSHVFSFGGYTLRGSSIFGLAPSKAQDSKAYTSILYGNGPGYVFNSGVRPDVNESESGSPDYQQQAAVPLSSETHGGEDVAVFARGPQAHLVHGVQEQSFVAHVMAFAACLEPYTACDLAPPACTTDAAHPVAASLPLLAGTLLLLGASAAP
T1 sequence (P05187 whole entry): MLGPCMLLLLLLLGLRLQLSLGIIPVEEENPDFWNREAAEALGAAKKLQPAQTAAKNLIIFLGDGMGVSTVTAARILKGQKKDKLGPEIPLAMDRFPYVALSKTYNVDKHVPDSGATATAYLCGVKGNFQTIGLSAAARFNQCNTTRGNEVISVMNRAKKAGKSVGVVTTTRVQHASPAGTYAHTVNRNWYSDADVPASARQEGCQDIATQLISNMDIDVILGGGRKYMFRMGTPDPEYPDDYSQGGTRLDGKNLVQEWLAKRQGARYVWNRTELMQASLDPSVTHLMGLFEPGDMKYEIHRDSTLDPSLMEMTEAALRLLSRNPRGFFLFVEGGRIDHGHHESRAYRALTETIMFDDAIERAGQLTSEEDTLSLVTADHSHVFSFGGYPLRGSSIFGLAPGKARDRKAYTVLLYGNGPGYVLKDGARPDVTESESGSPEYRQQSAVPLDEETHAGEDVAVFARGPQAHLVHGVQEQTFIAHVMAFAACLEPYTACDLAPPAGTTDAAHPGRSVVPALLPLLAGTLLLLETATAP

Take `Cl.O=[N+]([O-])c1ccc2sc(C3CN4C=CSC4=N3)cc2c1` (racemic): the IC50 (as a rule, the concentration that inhibits the measured activity by half) in [1] was 2.11 µM; in data set [2] it was greater than 400 µM; in [5], greater than 400 µM; in data set [6] it was greater than 400 µM; in data set [8], 3.31 µM; in [11], greater than 400 µM. Also, the Activity entry is given as “Non-toxic” in data set [3], 25% with SAOS-2 [7] and 25% in the data set on SAOS-2 [9]. For the same compound, the solubility – broadly, the concentration that dissolves in the medium under given conditions – in data set [4] stood at 6900 µM. Besides, the Ki (commonly a measure of affinity in units of concentration, obtained from inhibition or displacement) in data set [10] came to 1.3 µM.
`Cl.Nc1ccc2sc(C3CN4C=CSC4=N3)cc2c1` (racemic): the IC50 in [1] is 18.3 µM; in data set [2], greater than 400 µM; in data set [5] it was greater than 400 µM; in data set [6] it was greater than 400 µM; in data set [8], 23.2 µM; in data set [11], greater than 400 µM. Besides, the Activity entry in data set [3] is “Non-toxic”. Besides, the concentration in solution in [4] (solubility) was 1770 µM. Further, the outcome in the data set on SAOS-2 [7] and in the data set with SAOS-2 [9] was Active. Also, in data set [10], the Ki was found to be 10.3 µM.
On to `C1=CN2CC(c3cc4ccccc4s3)N=C2S1.Cl` (racemic), for which the 50% inhibitory concentration (IC50) in data set [1] was 4.4 µM; in [2], greater than 400 µM; in [5] it was greater than 400 µM; in data set [6], greater than 400 µM; in [8], 13.1 µM; in data set [11] it was greater than 400 µM. For the same compound, the result with MG-63 [12], in the data set with MG-63 [13], in the data set on SAOS-2 [7] and in the data set on SAOS-2 [9] was Active. Moreover, the Activity entry in [3] and in [14] was “Non-toxic” throughout. For the same compound, the solubility in data set [4] came out at 1300 µM. In addition, in [10], the Ki turned out to be 3.9 µM.
In the case of `Cl.c1ccc2sc(C3CN4CCSC4=N3)cc2c1` (racemic), the IC50 was 5.5 µM in data set [1]; greater than 400 µM in [2]; greater than 400 µM in data set [5]; greater than 400 µM in data set [6]; 16.4 µM in data set [8]; greater than 400 µM in data set [11]. Moreover, the outcome with MG-63 [12], in the data set with MG-63 [13], with SAOS-2 [7] and with SAOS-2 [9] was Active. In addition, the Activity entry in data set [3] and in data set [14] was “Non-toxic” each time. The solubility in data set [4] worked out at 450 µM. Further, the Ki in [10] worked out at 5 µM.
As for `c1ccc([C@H]2CN3CCSC3=N2)cc1` [LEVAMISOLE], the IC50 was 23.2 µM in [1]; greater than 400 µM in [2]; greater than 400 µM in data set [5]; greater than 400 µM in data set [6]; 62.9 µM in [8]; greater than 400 µM in data set [11]. In [15], this compound registered a solubility of 200 mM (≈ 40.9 mg/mL). For the same compound, the outcome in the data set with MG-63 [12] and in the data set with MG-63 [13] was Active. Further, the Activity result is listed as “Non-toxic” in [3], 33% in the data set with SAOS-2 [7], “Non-toxic” in data set [14] and 33% with SAOS-2 [9]. Further, in data set [10], the Ki amounted to 30.5 µM.

Source of the values: ChEMBL document CHEMBL3091295, “Inhibitors of tissue-nonspecific alkaline phosphatase: design, synthesis, kinetics, biomineralization and cellular tests” (Bioorg Med Chem, 2013).
